Measured values taken from ChEMBL document CHEMBL1135727, “Selective antagonists at group I metabotropic glutamate receptors: synthesis and molecular pharmacology of 4-aryl-3-isoxazolol amino acids” (J Med Chem, 2002).

Legend:
Glutamate NMDA receptor = assay: Concentration which causes 50% reduction in receptor binding affinity against N-methyl-D-aspartate glutamate receptor (NMDA) using [3H]CPP; type: protein-complex assay
[1] = target: Metabotropic glutamate receptor 1 (Rattus norvegicus, UniProt P23385); assay: The compound was tested for the receptor binding affinity at Metabotropic glutamate receptor 1 using established second messenger assay systems.
Method in brief: (§1)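 Receptors were expressed in CHO cells: mGluR1α, mGluR2, mGluR4a and mGluR5a. Functional read-outs were PI hydrolysis (1.8 × 10^6 cells seeded 2 days before) or cyclic AMP formation (1.0 × 10^6 cells seeded 2 days before). Agonist and antagonist activity was tested at 1 mM unless stated otherwise. Ki was derived from IC50 via the Cheng–Prusoff equation.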

[2] = target: Metabotropic glutamate receptor 4 (Rattus norvegicus, UniProt P31423); assay: The compound was tested for the receptor binding affinity at Metabotropic glutamate receptor 4 using established second messenger assay systems.; method in brief: as §1
[3] = target: Metabotropic glutamate receptor 5 (Rattus norvegicus, UniProt P31424); assay: The compound was tested for the receptor binding affinity at Metabotropic glutamate receptor 5 using established second messenger assay systems.; method in brief: as §1
[4] = target: Metabotropic glutamate receptor 2 (Rattus norvegicus, UniProt P31421); assay: The compound was tested for the receptor binding affinity at Metabotropic glutamate receptor 2 using established second messenger assay systems.; method in brief: as §1
[5] = target: Glutamate receptor ionotropic, kainate 1 (Rattus norvegicus, UniProt P22756); assay: Concentration which causes 50% reduction in receptor binding affinity against Ionotropic glutamate receptor ionotropic kainate using [3H]-kainic acid
[6] = target: T1, Glutamate receptor ionotropic, AMPA (Rattus norvegicus, UniProt P19490+P19491+P19492+P19493); assay: Concentration which causes 50% reduction in receptor binding affinity against Ionotropic glutamate receptor AMPA using [3H]AMPA; type: protein-complex assay
Rattus norvegicus [7] = species: Rattus norvegicus; assay: Electropharmacology measured as antagonist effects in the rat cortical wedge model; type: functional
Rattus norvegicus [8] = species: Rattus norvegicus; assay: Electropharmacology measured as agonist effects in the rat cortical wedge model; type: functional
[9] = target: T1, Glutamate receptor ionotropic, AMPA; assay: Concentration which causes 50% reduction in receptor binding affinity against Ionotropic glutamate receptor AMPA using [3H]AMPA

Metabotropic glutamate receptor 1, sequence (P23385 whole entry): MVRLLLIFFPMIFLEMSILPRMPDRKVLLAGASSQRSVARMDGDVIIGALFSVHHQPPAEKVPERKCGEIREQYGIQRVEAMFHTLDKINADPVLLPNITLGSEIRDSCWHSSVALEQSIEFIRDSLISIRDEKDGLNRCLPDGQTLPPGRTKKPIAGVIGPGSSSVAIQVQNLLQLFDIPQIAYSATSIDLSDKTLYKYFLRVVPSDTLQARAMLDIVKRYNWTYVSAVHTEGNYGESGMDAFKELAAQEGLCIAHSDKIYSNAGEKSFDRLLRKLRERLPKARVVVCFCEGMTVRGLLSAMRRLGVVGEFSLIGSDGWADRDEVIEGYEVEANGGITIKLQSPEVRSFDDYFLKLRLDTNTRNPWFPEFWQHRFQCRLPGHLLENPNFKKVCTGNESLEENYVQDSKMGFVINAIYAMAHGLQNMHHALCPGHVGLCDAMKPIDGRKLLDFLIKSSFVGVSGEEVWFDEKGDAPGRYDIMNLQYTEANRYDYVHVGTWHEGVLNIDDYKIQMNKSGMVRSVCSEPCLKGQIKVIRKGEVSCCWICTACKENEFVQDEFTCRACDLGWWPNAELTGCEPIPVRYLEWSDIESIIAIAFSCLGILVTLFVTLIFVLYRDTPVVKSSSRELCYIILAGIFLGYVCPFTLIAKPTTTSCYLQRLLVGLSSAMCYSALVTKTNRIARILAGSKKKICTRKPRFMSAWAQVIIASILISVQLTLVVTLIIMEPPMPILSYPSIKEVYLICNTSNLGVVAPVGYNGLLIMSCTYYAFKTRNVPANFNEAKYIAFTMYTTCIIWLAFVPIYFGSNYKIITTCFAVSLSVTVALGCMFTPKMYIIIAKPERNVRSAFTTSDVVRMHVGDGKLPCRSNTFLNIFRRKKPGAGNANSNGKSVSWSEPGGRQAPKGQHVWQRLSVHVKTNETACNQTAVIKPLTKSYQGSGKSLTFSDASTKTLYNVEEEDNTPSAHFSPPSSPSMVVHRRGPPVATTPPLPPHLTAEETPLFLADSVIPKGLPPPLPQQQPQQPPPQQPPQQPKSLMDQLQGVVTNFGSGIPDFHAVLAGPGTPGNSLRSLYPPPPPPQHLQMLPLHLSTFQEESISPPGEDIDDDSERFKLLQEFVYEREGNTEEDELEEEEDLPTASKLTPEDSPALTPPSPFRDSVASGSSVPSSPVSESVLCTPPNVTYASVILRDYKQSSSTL
Glutamate receptor ionotropic, kainate 1, sequence (P22756 whole entry): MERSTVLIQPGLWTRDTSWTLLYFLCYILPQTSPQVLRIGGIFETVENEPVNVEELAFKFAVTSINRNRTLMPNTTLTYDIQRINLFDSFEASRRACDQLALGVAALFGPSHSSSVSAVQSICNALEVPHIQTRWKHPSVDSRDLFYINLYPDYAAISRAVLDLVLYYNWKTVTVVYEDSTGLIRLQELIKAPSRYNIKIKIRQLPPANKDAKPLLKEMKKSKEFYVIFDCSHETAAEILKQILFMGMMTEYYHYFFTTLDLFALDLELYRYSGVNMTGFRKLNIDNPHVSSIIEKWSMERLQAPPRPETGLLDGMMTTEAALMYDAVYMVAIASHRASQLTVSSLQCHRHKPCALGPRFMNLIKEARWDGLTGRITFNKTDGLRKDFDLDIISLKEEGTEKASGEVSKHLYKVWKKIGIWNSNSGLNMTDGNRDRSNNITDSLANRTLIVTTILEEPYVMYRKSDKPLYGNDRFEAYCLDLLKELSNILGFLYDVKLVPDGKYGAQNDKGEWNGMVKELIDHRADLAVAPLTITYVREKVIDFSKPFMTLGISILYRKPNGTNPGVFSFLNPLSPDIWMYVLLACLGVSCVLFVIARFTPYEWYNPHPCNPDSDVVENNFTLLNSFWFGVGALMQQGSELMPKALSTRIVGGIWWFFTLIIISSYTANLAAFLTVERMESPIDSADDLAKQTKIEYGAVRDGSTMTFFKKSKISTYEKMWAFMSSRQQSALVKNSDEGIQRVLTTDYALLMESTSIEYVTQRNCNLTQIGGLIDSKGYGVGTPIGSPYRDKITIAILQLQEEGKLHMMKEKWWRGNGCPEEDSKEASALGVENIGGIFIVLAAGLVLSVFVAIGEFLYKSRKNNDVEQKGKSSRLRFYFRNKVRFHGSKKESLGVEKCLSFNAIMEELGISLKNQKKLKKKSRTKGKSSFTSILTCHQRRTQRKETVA
Metabotropic glutamate receptor 2, sequence (P31421 whole entry): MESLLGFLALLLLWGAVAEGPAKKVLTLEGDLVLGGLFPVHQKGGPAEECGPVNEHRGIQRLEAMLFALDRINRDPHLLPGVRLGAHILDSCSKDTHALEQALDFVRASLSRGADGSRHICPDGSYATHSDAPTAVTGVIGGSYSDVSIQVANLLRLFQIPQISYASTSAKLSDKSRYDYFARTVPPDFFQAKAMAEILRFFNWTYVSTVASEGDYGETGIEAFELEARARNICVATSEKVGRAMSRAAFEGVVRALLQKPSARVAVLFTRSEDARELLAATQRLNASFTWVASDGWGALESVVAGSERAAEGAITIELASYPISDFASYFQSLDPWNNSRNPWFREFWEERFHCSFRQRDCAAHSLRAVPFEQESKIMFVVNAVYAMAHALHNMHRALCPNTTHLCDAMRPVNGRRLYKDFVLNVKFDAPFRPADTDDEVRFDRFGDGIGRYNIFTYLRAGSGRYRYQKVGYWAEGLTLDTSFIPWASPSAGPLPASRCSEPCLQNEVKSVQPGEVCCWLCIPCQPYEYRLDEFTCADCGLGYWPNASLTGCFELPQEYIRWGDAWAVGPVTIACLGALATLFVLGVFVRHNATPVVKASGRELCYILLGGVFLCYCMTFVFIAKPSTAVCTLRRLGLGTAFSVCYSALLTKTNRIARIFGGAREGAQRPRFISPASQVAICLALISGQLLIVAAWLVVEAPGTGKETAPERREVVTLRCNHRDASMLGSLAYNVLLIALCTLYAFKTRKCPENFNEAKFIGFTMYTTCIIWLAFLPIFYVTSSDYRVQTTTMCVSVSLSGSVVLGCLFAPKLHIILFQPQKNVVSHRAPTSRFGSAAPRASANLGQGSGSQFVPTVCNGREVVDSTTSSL
Metabotropic glutamate receptor 4, sequence (P31423 whole entry): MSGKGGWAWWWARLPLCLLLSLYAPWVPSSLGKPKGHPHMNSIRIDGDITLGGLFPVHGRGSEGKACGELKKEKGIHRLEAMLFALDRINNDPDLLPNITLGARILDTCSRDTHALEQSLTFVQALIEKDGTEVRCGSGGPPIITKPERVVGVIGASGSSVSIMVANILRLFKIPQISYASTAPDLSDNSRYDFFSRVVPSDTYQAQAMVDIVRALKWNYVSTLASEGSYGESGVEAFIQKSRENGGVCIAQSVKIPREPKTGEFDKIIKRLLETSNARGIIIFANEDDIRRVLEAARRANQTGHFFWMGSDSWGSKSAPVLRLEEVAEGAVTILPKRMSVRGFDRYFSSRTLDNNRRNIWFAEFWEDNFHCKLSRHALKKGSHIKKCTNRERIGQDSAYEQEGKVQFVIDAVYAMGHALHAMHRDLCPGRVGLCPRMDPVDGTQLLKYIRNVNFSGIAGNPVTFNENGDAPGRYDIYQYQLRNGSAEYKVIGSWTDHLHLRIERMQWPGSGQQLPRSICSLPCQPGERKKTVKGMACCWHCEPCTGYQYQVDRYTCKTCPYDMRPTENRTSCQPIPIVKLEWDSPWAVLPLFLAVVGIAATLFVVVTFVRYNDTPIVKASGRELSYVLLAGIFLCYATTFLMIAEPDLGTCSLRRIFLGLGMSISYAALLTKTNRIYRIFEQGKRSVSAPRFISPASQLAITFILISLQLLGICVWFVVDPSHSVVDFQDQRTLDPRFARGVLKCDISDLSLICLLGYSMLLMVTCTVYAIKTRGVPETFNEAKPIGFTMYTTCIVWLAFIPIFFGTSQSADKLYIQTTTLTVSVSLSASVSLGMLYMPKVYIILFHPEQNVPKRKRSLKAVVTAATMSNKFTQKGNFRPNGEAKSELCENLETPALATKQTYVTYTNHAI

N[C@@H](Cc1cc(=O)[nH]o1)C(=O)O
IC50 (Glutamate NMDA receptor): > 100 µM
Ki [1]: 250 µM
Ki [2]: > 1 mM
Ki [3]: 490 µM
Ki [4]: > 1 mM
IC50 [5]: > 100 µM

N[C@@H](Cc1o[nH]c(=O)c1CCc1ccccc1)C(=O)O
IC50 (Glutamate NMDA receptor): > 100 µM
Ki [1]: 92 µM
IC50 [6]: > 100 µM
IC50 (Rattus norvegicus [7]): > 1 mM
Ki [2]: > 1 mM
Ki [3]: 70 µM
Ki [4]: > 1 mM
IC50 [5]: > 100 µM

N[C@@H](Cc1onc(O)c1-c1ccccc1O)C(=O)O
IC50 (Glutamate NMDA receptor): > 100 µM
Ki [1]: 125 µM
IC50 [6]: > 100 µM
Ki [2]: > 1 mM
EC50 (Rattus norvegicus [8]): > 1000 µM
Ki [3]: 45 µM
Ki [4]: > 1 mM
IC50 [5]: > 100 µM

N[C@@H](Cc1o[nH]c(=O)c1-c1cccc2ccccc12)C(=O)O
IC50 (Glutamate NMDA receptor): > 100 µM
Ki [1]: 119 µM
IC50 [9]: > 100 µM
IC50 (Rattus norvegicus [7]): ~1 mM
Ki [2]: > 1 mM
Ki [3]: 62 µM
Ki [4]: > 1 mM
IC50 [5]: > 100 µM

N[C@@H](Cc1o[nH]c(=O)c1-c1ccccn1)C(=O)O
IC50 (Glutamate NMDA receptor): > 100 µM
Ki [1]: 396 µM
IC50 [6]: 1.3 µM
Ki [2]: > 1 mM
EC50 (Rattus norvegicus [8]): 23 µM
Ki [3]: 224 µM
Ki [4]: > 1 mM
IC50 [5]: > 100 µM

N[C@@H](Cc1onc(O)c1-c1cccc(O)c1)C(=O)O
IC50 (Glutamate NMDA receptor): 42 µM
Ki [1]: 226 µM
IC50 [6]: 62 µM
Ki [2]: > 1 mM
EC50 (Rattus norvegicus [8]): 990 µM
Ki [4]: > 1 mM
IC50 [5]: > 100 µM

N[C@@H](Cc1onc(O)c1-c1ccccc1)C(=O)O
IC50 (Glutamate NMDA receptor): > 100 µM
Ki [1]: 160 µM
IC50 [6]: > 100 µM
Ki [2]: > 1 mM
EC50 (Rattus norvegicus [8]): 590 µM
Ki [4]: > 1 mM
IC50 [5]: > 100 µM

N[C@@H](Cc1onc(O)c1-c1ccc(O)cc1)C(=O)O
IC50 (Glutamate NMDA receptor): 20 µM
Ki [1]: 71 µM
IC50 [6]: > 100 µM
IC50 (Rattus norvegicus [7]): ~1 mM
Ki [2]: > 1 mM
Ki [3]: 65 µM
Ki [4]: > 1 mM
IC50 [5]: > 100 µM

N[C@@H](Cc1onc(O)c1-c1ccc2ccccc2c1)C(=O)O
IC50 (Glutamate NMDA receptor): 14 µM
Ki [1]: 249 µM
IC50 [6]: > 100 µM
IC50 (Rattus norvegicus [7]): 0.715 mM
Ki [2]: > 1 mM
Ki [3]: 53 µM
Ki [4]: > 1 mM
IC50 [5]: > 100 µM
